Results as given in ChEMBL document CHEMBL4680079, “Discovery of a Quinoline-4-carboxamide Derivative with a Novel Mechanism of Action, Multistage Antimalarial Activity, and Potent in Vivo Efficacy” (J Med Chem, 2016).
pEC50, pIC50: −log10 of the molar value. Converted amounts (≈) assume the structure as drawn.

Tests used:
[1] = Intrinsic clearance in human liver microsomes at 0.5 uM in presence of NADPH incubated upto 30 mins by UPLC-MS/MS analysis; format: ADME, Microsome; details: 0.5 h
Procedure, shortened: (§1)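 Compound at 0.5 μM incubated with female CD1 mouse, male Sprague-Dawley rat or pooled human liver microsomes (0.5 mg/mL, 50 mM potassium phosphate, pH 7.4). Reaction started with excess NADPH. Samples taken at 0-30 min, quenched in acetonitrile, analysed by UPLC-MS/MS. Verapamil used as control, single time course.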

[2] = Toxicity in NMRI mouse assessed as maximum tolerated dose administered twice a day for 4 days; details: in vivo, time 4 day
[3] = Half-life in NMRI mouse at 3 mg/kg, iv administered as bolus dose by UPLC-MS/MS analysis; format: ADME, organism-based; details: in vivo
Procedure, shortened: (§2)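 Intravenous bolus solution, 3 mg free base/kg (5 mL/kg; 10% DMSO, 90% saline), given to female NMRI mice (n=3). Compound level in blood determined by UPLC-MS/MS. PK parameters derived from the blood concentration-time curve.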

[4] = Tmax in NMRI mouse at 10 mg/kg, po administered as gavage by UPLC-MS/MS analysis; format: ADME, organism-based; details: in vivo
Procedure, shortened: (§3)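 Female NMRI mice (n=3) dosed by oral gavage as a solution at 10 mg free base/kg (10 mL/kg; vehicle 5 or 10% DMSO, 40% PEG400). Blood levels measured by UPLC-MS/MS. Parameters derived from the blood concentration-time curve.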

Plasmodium berghei [5] = assay: Antiplasmodial activity against Plasmodium berghei ANKA infected in NMRI mouse assessed as survival days at 30 mg/kg, po QD for 4 days; format: functional; details: time 4 day
[6] = target: Voltage-gated inwardly rectifying potassium channel KCNH2 (Homo sapiens, UniProt Q12809); assay: Inhibition of human ERG by IonWorks patch-clamp electrophysiology method
Procedure, shortened: (§4)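 hERG K⁺ channel inhibition measured by IonWorks patch-clamp electrophysiology. Eight-point concentration-response curves made from 3-fold serial dilutions down from the maximum final assay concentration. Each curve generated on 2 occasions.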

[7] = Protein binding in CD1 mouse plasma measured after 5 hr by UPLC-MS/MS analysis based equilibrium dialysis method; format: ADME, cell-free; details: mouse, 5 h
Procedure, shortened: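 Equilibrium dialysis of female CD1 mouse plasma spiked at 10 μg/mL (12-14 kDa membrane) against isotonic buffer for 5 h at ~37°C with shaking. Unbound fraction taken as the buffer/plasma peak-area ratio by UPLC-MS/MS. n=6 replicates, run in triplicate.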

[8] = Intrinsic clearance in Sprague-Dawley rat liver microsomes at 0.5 uM in presence of NADPH incubated upto 30 mins by UPLC-MS/MS analysis; format: ADME, Microsome; details: 0.5 h; procedure, shortened: as §1
MRC5 = assay: Antiproliferative activity against human MRC5 cells assessed as reduction in cell viability after 68 hrs by resazurin dye based fluorescence assay; details: MRC5, 68 h
Procedure, shortened: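 MRC-5 fibroblasts plated overnight as monolayers, exposed to compound pre-diluted in MEM for 68 h. Resazurin then added (final 50 μM) for 3 h, fluorescence read at ex 528/em 590 nm. Signal converted to % inhibition against high- and no-inhibition controls. Plates accepted at Z' > 0.5.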

[9] = Clearance in NMRI mouse blood at 3 mg/kg, iv administered as bolus dose by UPLC-MS/MS analysis; format: ADME, organism-based; procedure, shortened: as §2
[10] = AUC in NMRI mouse at 10 mg/kg, po administered as gavage by UPLC-MS/MS analysis; format: ADME, organism-based; set-up: dose 10 mg/kg; details: in vivo; procedure, shortened: as §3
Plasmodium berghei [11] = assay: Antiplasmodial activity against Plasmodium berghei ANKA infected in NMRI mouse assessed as reduction in parasitemia at 30 mg/kg, po QD for 4 days; format: functional; set-up: scale not given: the % may be the effect or the level left; details: time 4 day
Procedure, shortened: (§5)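 Female NMRI mice (n=3 per group, randomized, not blinded) infected with GFP-transfected P. berghei ANKA. Oral dosing once daily for 4 days in 10% DMSO/40% PEG400/50% water or HPMC suspension vehicle. Parasitaemia measured by flow cytometry on blood collected 96 h after infection. Mice watched for toxicity over 4 h post-dose each day.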

[12] = Intrinsic clearance in CD1 mouse liver microsomes at 0.5 uM in presence of NADPH incubated upto 30 mins by UPLC-MS/MS analysis; format: ADME, Microsome; details: 0.5 h; procedure, shortened: as §1
[13] = Cmax in NMRI mouse at 10 mg/kg, po administered as gavage by UPLC-MS/MS analysis; format: ADME, organism-based; set-up: route oral, dose 10 mg/kg; details: in vivo; procedure, shortened: as §3
[14] = Oral bioavailability in NMRI mouse at 10 mg/kg administered via gavage by UPLC-MS/MS analysis; format: ADME, organism-based; details: in vivo; procedure, shortened: as §3
[15] = Kinetic aqueous solubility of the compound by laser nephelometry; format: physicochemical; details: read-out: Kinetic_solubility
Procedure, shortened: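 Kinetic solubility measured by laser nephelometry. DMSO serial dilutions diluted into water to give final 100–5 μg/mL at 1.0% DMSO. Read immediately, in triplicate aliquots.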

hERG (KCNH2) = hERG (KCNH2) (Homo sapiens, UniProt Q12809); assay: Inhibition of human ERG at 11 uM by IonWorks patch-clamp electrophysiology method relative to control; procedure, shortened: as §4
[16] = Permeability of the compound at 10 uM incubated for 5 hrs by UPLC-MS/MS analysis based PAMPA method; format: ADME; details: read-out: permeability
Procedure, shortened: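 PAMPA run on a lipid-oil-lipid tri-layer filter at pH 7.4. Compound at 10 μM in PBS (DMSO ≤5%) in donor wells, PBS in acceptor wells, kept 5 h at room temperature. Both compartments quantified by UPLC-MS/MS. Data accepted only when recovery exceeded 70%.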

[17] = Volume of distribution at steady state in NMRI mouse at 3 mg/kg, iv administered as bolus dose by UPLC-MS/MS analysis; format: ADME, organism-based; details: in vivo, read-out: Vdss; procedure, shortened: as §2
Plasmodium falciparum [18] = assay: Antiplasmodial activity against chloroquine-sensitive Plasmodium falciparum 3D7 infected in human red blood cells assessed as growth inhibition by SYBR Green fluorescence assay; format: functional, organism-based, RBC; details: 3D7, Erythrocyte
Procedure, shortened: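 P. falciparum 3D7 grown in 5% human red cells in RPMI 1640 (pH 7.3) with 0.5% Albumax II, hypoxanthine and gentamicin at 37°C under 1% O₂/3% CO₂. Growth measured by SYBR green fluorescence (ex 485/em 528 nm), with mefloquine as assay control. EC50 calculated.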

Plasmodium berghei [19] = assay: Antiplasmodial activity against GFP-transfected Plasmodium berghei ANKA infected in NMRI mouse assessed as reduction in parasitemia by measuring effective dose administered once daily oral dose for 4 days; format: functional; details: 96 h, time 4 day; procedure, shortened: as §5
Plasmodium berghei [20] = assay: Antiplasmodial activity against Plasmodium berghei ANKA infected in NMRI mouse assessed as reduction in parasitemia at 1 mg/kg, po QD for 4 days; format: functional; set-up: scale not given: the % may be the effect or the level left; details: time 4 day; procedure, shortened: as §5
Plasmodium berghei [21] = assay: Antiplasmodial activity against Plasmodium berghei ANKA infected in NMRI mouse assessed as survival days at 1 mg/kg, po QD for 4 days; format: functional; details: time 4 day
Plasmodium berghei [22] = assay: Antiplasmodial activity against Plasmodium berghei ANKA infected in NMRI mouse assessed as survival days at 3 mg/kg, po QD for 4 days; format: functional; details: time 4 day
Plasmodium berghei [23] = assay: Antiplasmodial activity against Plasmodium berghei ANKA infected in NMRI mouse assessed as survival days at 10 mg/kg, po QD for 4 days; format: functional; details: time 4 day
Plasmodium berghei [24] = assay: Antiplasmodial activity against Plasmodium berghei infected in NMRI mouse assessed as reduction in parasitemia at 3 mg/kg, po QD for 4 days; format: functional; set-up: scale not given: the % may be the effect or the level left; details: time 4 day; procedure, shortened: as §5
Plasmodium yoelii = assay: Antiplasmodial activity against Plasmodium yoelli liver stage forms; format: functional, organism-based
Plasmodium berghei [25] = assay: Antiplasmodial activity against Plasmodium berghei ookinete form assessed as growth inhibition incubated for 22 hrs by GFP-based fluorescence microscopic analysis; format: functional, organism-based
Plasmodium berghei [26] = assay: Antiplasmodial activity against Plasmodium berghei ANKA infected in NMRI mouse assessed as reduction in parasitemia at 10 mg/kg, po QD for 4 days; format: functional; set-up: scale not given: the % may be the effect or the level left; details: time 4 day; procedure, shortened: as §5
Plasmodium falciparum [27] = assay: Antiplasmodial activity against late stage (IV/V) Plasmodium falciparum NF54 gametocytes transfected with GFP-LUC assessed as growth inhibition incubated for 72 hrs by mitotracker Red-CMXROS dye based fluorescence microscopic analysis; format: functional, organism-based; details: NF54, 72 h
Procedure, shortened: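 NF54 pfs16-LUC-GFP stage IV–V gametocytes (10% parasitaemia, 0.1% haematocrit) exposed to compound in 0.4% DMSO, three concentrations per log, for 72 h at 37°C under 5% CO2/5% O2/90% N2. MitoTracker Red CM-H2Xros then added for 16 h and viable gametocytes counted by imaging.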

HepG2 = assay: Antiproliferative activity against human HepG2 cells assessed as reduction in cell viability; format: cell-based

Chain of Voltage-gated inwardly rectifying potassium channel KCNH2 (Q12809 whole entry): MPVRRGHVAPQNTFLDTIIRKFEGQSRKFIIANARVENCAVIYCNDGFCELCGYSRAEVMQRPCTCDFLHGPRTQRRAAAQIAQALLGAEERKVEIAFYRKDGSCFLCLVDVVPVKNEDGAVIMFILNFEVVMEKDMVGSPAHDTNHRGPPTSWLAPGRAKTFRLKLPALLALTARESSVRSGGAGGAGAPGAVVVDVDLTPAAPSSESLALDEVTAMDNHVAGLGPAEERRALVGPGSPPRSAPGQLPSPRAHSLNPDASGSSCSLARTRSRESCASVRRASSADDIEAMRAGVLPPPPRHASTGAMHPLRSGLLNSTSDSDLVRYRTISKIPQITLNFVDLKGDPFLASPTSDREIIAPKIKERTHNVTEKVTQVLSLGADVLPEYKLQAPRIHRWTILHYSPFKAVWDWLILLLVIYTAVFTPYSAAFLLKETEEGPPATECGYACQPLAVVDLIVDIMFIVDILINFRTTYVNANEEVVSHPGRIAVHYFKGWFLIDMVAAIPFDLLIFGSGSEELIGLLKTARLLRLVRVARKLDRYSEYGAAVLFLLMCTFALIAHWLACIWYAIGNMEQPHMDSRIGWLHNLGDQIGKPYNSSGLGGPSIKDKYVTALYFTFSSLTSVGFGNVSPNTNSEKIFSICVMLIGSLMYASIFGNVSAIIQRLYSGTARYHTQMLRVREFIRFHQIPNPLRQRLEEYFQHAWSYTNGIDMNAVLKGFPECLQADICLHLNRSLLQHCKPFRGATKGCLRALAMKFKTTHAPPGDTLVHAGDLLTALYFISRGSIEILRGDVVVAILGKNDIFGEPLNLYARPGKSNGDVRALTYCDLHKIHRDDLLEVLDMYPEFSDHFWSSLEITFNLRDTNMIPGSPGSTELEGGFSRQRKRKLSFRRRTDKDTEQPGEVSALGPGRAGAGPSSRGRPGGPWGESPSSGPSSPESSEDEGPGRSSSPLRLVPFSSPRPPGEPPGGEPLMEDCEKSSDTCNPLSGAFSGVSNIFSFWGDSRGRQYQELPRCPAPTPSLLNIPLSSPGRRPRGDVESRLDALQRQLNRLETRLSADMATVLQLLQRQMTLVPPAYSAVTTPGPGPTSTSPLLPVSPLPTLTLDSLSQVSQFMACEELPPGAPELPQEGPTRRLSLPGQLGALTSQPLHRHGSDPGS
Chain of hERG (KCNH2) (Q12809 whole entry): as above

| SMILES | CLH [1] [mL/min/g] | half-life [3] [h] | Tmax [4] [h] | Survival (Plasmodium berghei [5]) [days] | pIC50 [6] | pEC50 (MRC5) | clearance [9] [L/h/kg] | AUC [10] [µg·h/mL] | Activity (Plasmodium berghei [11]) [%] | CLH [12] [mL/min/g] | Cmax [13] [µg/mL] | bioavailability [14] [%] | solubility kinetic [15] [µM] | Papp at 5 h, 10 µM [16] [nm/s] | Vd [17] [L/kg] | pEC50 (Plasmodium falciparum [18]) | other results |
| --- | --- | --- | --- | --- | --- | --- | --- | --- | --- | --- | --- | --- | --- | --- | --- | --- | --- |
| O=C(NCCN1CCCC1)c1cc(NCCCN2CCOCC2)nc2ccc(F)cc12 | < 0.5 | 3.2 | 2 | 7 | < 4.96 | 4.39 | 0.84 | 1.55 | 93 | 0.8 | 0.315 | 15 | 230 (≈ 98.8 µg/mL) | 2.3 | 3 | 7.15 | MTD at 96 h [2]: 300 mg/kg; PPB [7]: 59%; CLH [8]: < 0.5 mL/min/g; inhibition at 11 µM (hERG (KCNH2)): 16% |
| O=C(NCCN1CCCC1)c1cc(NCCCCN2CCOCC2)nc2ccc(Cl)cc12 | < 1 | 12.5 | 2 | 22 | < 4.96 | 4.89 | 0.24 | 2.94 | 99.8 | 2 | 0.579 | 16 | 217 (≈ 99.8 µg/mL) | 2 | 3.5 | 8.40 | ED90 (Plasmodium berghei [19]): 2.6 mg/kg; Activity (Plasmodium berghei [20]): 48%; Survival (Plasmodium berghei [21]): 6 days; Survival (Plasmodium berghei [22]): 9 days; Survival (Plasmodium berghei [23]): 15 days; Activity (Plasmodium berghei [24]): 96%; pEC50 (Plasmodium yoelii): 7.74; pEC50 (Plasmodium berghei [25]): 8.30; Activity (Plasmodium berghei [26]): 99.7%; pEC50 (Plasmodium falciparum [27]): 6.98 |
| CN(CCN1CCCC1)C(=O)c1cc(-c2ccc(CN3CCOCC3)cc2)nc2ccc(F)cc12 |  |  |  |  |  |  |  |  |  | < 0.5 |  |  | > 210 | 137 |  | 7.06 | pEC50 (HepG2): < 4.30 |
